{"source": "ChEMBL document CHEMBL3526056", "about": "“Characterization of in vitro glucuronidation clearance of a range of drugs in human kidney microsomes: comparison with liver and intestinal glucuronidation and impact of albumin” (Drug Metab Dispos, 2012)", "key": {"[1]": {"assay": "Clearance in iv dosed human", "type": "ADME, organism-based", "conditions": "in vivo"}, "Liver microsome [2]": {"system": "Liver microsome", "assay": "Ratio of unbound intrinsic glucuronidation clearance in human liver microsomes in presence of 1% bovine serum albumin to unbound intrinsic glucuronidation clearance in human liver microsomes in absence of bovine serum albumin", "type": "ADME", "procedure,_shortened": "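Ratio of mean unbound CLint,UGT in pooled human liver microsomes with 1% BSA to that without BSA. Both come from 1 μM depletion assays at 37°C in pH 7.1 phosphate buffer, with parent drug measured by LC-MS/MS. BSA runs were quenched in double-volume ice-cold acetonitrile. Each condition was corrected by its own equilibrium-dialysis fu,inc. n = 3, duplicates.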"}, "[3]": {"target": "T1, UDP-glucuronosyltransferase 1A3 (Homo sapiens, UniProt P35503)", "T1 sequence (P35503 whole entry)": "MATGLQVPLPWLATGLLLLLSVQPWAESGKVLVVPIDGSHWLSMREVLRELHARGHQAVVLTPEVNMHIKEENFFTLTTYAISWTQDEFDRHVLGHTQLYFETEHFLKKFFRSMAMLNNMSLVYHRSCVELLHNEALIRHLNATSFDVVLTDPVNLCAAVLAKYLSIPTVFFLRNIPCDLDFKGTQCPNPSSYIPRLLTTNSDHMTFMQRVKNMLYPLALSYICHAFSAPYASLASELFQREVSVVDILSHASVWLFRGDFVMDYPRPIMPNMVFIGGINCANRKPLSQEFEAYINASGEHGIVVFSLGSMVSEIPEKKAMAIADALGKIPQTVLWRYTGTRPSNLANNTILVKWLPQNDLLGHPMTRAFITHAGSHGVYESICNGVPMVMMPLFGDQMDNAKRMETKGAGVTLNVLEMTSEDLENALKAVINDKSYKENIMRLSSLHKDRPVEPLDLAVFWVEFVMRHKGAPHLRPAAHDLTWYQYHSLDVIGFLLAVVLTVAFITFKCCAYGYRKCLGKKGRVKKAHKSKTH", "assay": "Drug metabolism in human intestinal microsomes assessed as UGT1A3-mediated unbound intrinsic glucuronidation clearance at 1 uM after 30 to 60 mins by LC-MS/MS analysis in presence of 1% bovine serum albumin", "type": "ADME, Intestine"}, "[4]": {"target": "T1, UDP-glucuronosyltransferase 1A3", "assay": "Drug metabolism in human kidney microsomes assessed as UGT1A3-mediated unbound intrinsic glucuronidation clearance at 1 uM after 30 to 60 mins by LC-MS/MS analysis", "type": "ADME", "procedure,_shortened": "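Pooled human kidney microsomes (8 donors), alamethicin-activated. […] Started with cofactor (5 mM in incubation) and run 30–60 min. Parent depletion measured by LC-MS/MS; single-exponential k; corrected by equilibrium-dialysis fu,inc. Duplicates, three occasions.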"}, "[5]": {"assay": "Unbound intrinsic glucuronidation clearance in human kidney microsomes at 1 uM after 30 to 60 mins by LC-MS/MS analysis in presence of UDP-glucuronosyltransferase", "type": "ADME, microsome", "procedure,_shortened": "(§1)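 Alamethicin-activated pooled microsomes (HLM 150 donors; HKM 8; HIM 18). Drug at 1 μM final, preincubated 5 min at 37°C in 0.1 M phosphate pH 7.1 with 3.45 mM MgCl2, 1.15 mM EDTA, 115 μM saccharic acid lactone. Started with […] cofactor (5 mM final), 30–60 min. Cofactor-free controls. Parent depletion by LC-MS/MS, single-exponential k. Corrected by HLM-dialysis fu,inc. Duplicates; n=3 (HIM n=1).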"}, "[6]": {"target": "T1, UDP-glucuronosyltransferase 1A3", "assay": "Ratio of UGT1A3-mediated unbound intrinsic glucuronidation clearance in human intestinal microsomes to UGT1A3-mediated unbound intrinsic glucuronidation clearance in human liver microsomes at 1 uM", "type": "ADME", "procedure,_shortened": "(§2)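 Ratios of mean unbound CLint,UGT, each scaled per g tissue, between pooled liver, kidney and intestinal microsomes. Values come from 1 μM substrate-depletion assays in pH 7.1 phosphate at 37°C, run with or without BSA (1% for acids, 2% for bases/neutral drugs). Corrected for nonspecific binding. Kidney and liver n = 3; intestine n = 1; each in duplicate.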"}, "[7]": {"target": "T1, UDP-glucuronosyltransferase 1A3", "assay": "Ratio of UGT1A3-mediated unbound intrinsic glucuronidation clearance in human kidney microsomes to UGT1A3-mediated unbound intrinsic glucuronidation clearance in human intestinal microsomes at 1 uM", "type": "ADME", "procedure,_shortened": "as §2"}, "[8]": {"assay": "Ratio of unbound intrinsic glucuronidation clearance in human kidney microsomes in presence of 1% bovine serum albumin to unbound intrinsic glucuronidation clearance in human kidney microsomes in absence of bovine serum albumin", "type": "ADME, microsome", "procedure,_shortened": "(§3)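 Unbound intrinsic glucuronidation clearance measured by parent-drug depletion in intestinal or kidney microsomes, once with 1% BSA and once without, under otherwise matched conditions (1 μM drug, pH 7.1 phosphate, 5 mM cofactor, 37°C). Each value was corrected for fu,inc. The ratio is the mean clearance with BSA over the mean without.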"}, "[9]": {"assay": "Fraction unbound in human plasma"}, "[10]": {"target": "T1, UDP-glucuronosyltransferase 1A3", "assay": "Ratio of UGT1A3-mediated unbound intrinsic glucuronidation clearance in human kidney microsomes to UGT1A3-mediated unbound intrinsic glucuronidation clearance in human liver microsomes at 1 uM in presence of 1% bovine serum albumin", "type": "ADME", "procedure,_shortened": "as §2"}, "[11]": {"assay": "Fraction unbound in human intestinal microsomes at 1 uM after 30 to 60 mins by LC-MS/MS analysis", "type": "ADME, Intestine, Microsome"}, "[12]": {"assay": "Unbound intrinsic glucuronidation clearance in human intestinal microsomes at 1 uM after 30 to 60 mins by LC-MS/MS analysis in presence of UDP-glucuronosyltransferase and 1% bovine serum albumin", "type": "ADME, Intestine, Microsome"}, "Liver microsome [13]": {"system": "Liver microsome", "assay": "Unbound intrinsic glucuronidation clearance in human liver microsomes at 1 uM after 30 to 60 mins by LC-MS/MS analysis in presence of UDP-glucuronosyltransferase", "type": "ADME", "procedure,_shortened": "as §1"}, "[14]": {"assay": "Ratio of unbound intrinsic glucuronidation clearance in human intestinal microsomes in presence of 1% bovine serum albumin to unbound intrinsic glucuronidation clearance in human intestinal microsomes in absence of bovine serum albumin", "type": "ADME, Intestine, Microsome", "procedure,_shortened": "as §3"}, "[15]": {"assay": "Unbound intrinsic glucuronidation clearance in human intestinal microsomes at 1 uM after 30 to 60 mins by LC-MS/MS analysis in presence of UDP-glucuronosyltransferase", "type": "ADME, Intestine, Microsome", "procedure,_shortened": "as §1"}, "[16]": {"assay": "Glucuronidation clearance in human liver microsomes in presence of bovine serum albumin", "type": "ADME"}, "[17]": {"target": "T1, UDP-glucuronosyltransferase 1A3", "assay": "Ratio of UGT1A3-mediated unbound intrinsic glucuronidation clearance in human kidney microsomes to UGT1A3-mediated unbound intrinsic glucuronidation clearance in human liver microsomes at 1 uM", "type": "ADME", "procedure,_shortened": "as §2"}, "Liver microsome [18]": {"system": "Liver microsome", "assay": "Fraction metabolized glucuronidation in human liver microsomes in presence of UDP-glucuronosyltransferase and bovine serum albumin", "type": "ADME"}, "Liver microsome [19]": {"system": "Liver microsome", "assay": "Fraction metabolized glucuronidation in human liver microsomes in presence of UDP-glucuronosyltransferase", "type": "ADME"}, "[20]": {"assay": "Fraction unbound in human kidney microsomes at 1 uM after 30 to 60 mins by LC-MS/MS analysis", "type": "ADME"}, "[21]": {"assay": "Glucuronidation clearance in human liver microsomes", "type": "ADME"}, "[22]": {"target": "T1, UDP-glucuronosyltransferase 1A3", "assay": "Drug metabolism in human liver microsomes assessed as UGT1A3-mediated unbound intrinsic glucuronidation clearance at 1 uM after 30 to 60 mins by LC-MS/MS analysis", "type": "ADME"}, "[23]": {"assay": "Unbound intrinsic glucuronidation clearance in human kidney microsomes at 1 uM after 30 to 60 mins by LC-MS/MS analysis in presence of UDP-glucuronosyltransferase and 1% bovine serum albumin", "type": "ADME, microsome"}, "[24]": {"target": "T1, UDP-glucuronosyltransferase 1A3", "assay": "Ratio of UGT1A3-mediated unbound intrinsic glucuronidation clearance in human kidney microsomes to UGT1A3-mediated unbound intrinsic glucuronidation clearance in human intestinal microsomes at 1 uM in presence of 1% bovine serum albumin", "type": "ADME", "procedure,_shortened": "as §2"}, "Liver microsome [25]": {"system": "Liver microsome", "assay": "Fraction unbound in human liver microsomes at 1 uM after 30 to 60 mins by LC-MS/MS analysis in presence of 1% bovine serum albumin", "type": "ADME", "conditions": "microsomes, 1 µM"}, "[26]": {"target": "T1, UDP-glucuronosyltransferase 1A3", "assay": "Drug metabolism in human liver microsomes assessed as UGT1A3-mediated unbound intrinsic glucuronidation clearance at 1 uM after 30 to 60 mins by LC-MS/MS analysis in presence of 1% bovine serum albumin", "type": "ADME"}, "Liver microsome [27]": {"system": "Liver microsome", "assay": "Unbound intrinsic glucuronidation clearance in human liver microsomes at 1 uM after 30 to 60 mins by LC-MS/MS analysis in presence of UDP-glucuronosyltransferase and 1% bovine serum albumin", "type": "ADME"}, "[28]": {"assay": "Fraction unbound in human liver microsomes at 1 uM after 30 to 60 mins by LC-MS/MS analysis", "type": "ADME"}, "[29]": {"target": "T1, UDP-glucuronosyltransferase 1A3", "assay": "Drug metabolism in human kidney microsomes assessed as UGT1A3-mediated unbound intrinsic glucuronidation clearance at 1 uM after 30 to 60 mins by LC-MS/MS analysis in presence of 1% bovine serum albumin", "type": "ADME"}, "[30]": {"target": "T1, UDP-glucuronosyltransferase 1A3", "assay": "Ratio of UGT1A3-mediated unbound intrinsic glucuronidation clearance in human intestinal microsomes to UGT1A3-mediated unbound intrinsic glucuronidation clearance in human liver microsomes at 1 uM in presence of 1% bovine serum albumin", "type": "ADME", "procedure,_shortened": "as §2"}, "[31]": {"target": "T1, UDP-glucuronosyltransferase 1A3", "assay": "Drug metabolism in human intestinal microsomes assessed as UGT1A3-mediated unbound intrinsic glucuronidation clearance at 1 uM after 30 to 60 mins by LC-MS/MS analysis", "type": "ADME, Intestine"}}}
{"smiles": "CCCc1nc2c(C)cc(-c3nc4ccccc4n3C)cc2n1Cc1ccc(-c2ccccc2C(=O)O)cc1", "values": [{"measurement": "clearance", "setting": "[1]", "value": 12.3, "unit": "mL/min/kg"}, {"measurement": "Ratio", "setting": "Liver microsome [2]", "value": 1.6}, {"measurement": "CL free", "setting": "[3]", "value": 1.88, "unit": "mL/min/g"}, {"measurement": "CL free", "setting": "[4]", "value": 0.124, "unit": "mL/min/g"}, {"measurement": "CL free", "setting": "[5]", "value": 9.72, "unit": "µL/min/mg"}, {"measurement": "Ratio", "setting": "[6]", "value": 0.142}, {"measurement": "Ratio", "setting": "[7]", "value": 0.284}, {"measurement": "Ratio", "setting": "[8]", "value": 1.6}, {"measurement": "fraction unbound", "setting": "[9]", "value": 0.005}, {"measurement": "Ratio", "setting": "[10]", "value": 0.028}, {"measurement": "fraction unbound at 1 µM", "setting": "[11]", "value": 0.48}, {"measurement": "CL free", "setting": "[12]", "value": 91.4, "unit": "µL/min/mg"}, {"measurement": "CL free", "setting": "Liver microsome [13]", "value": 76.9, "unit": "µL/min/mg"}, {"measurement": "Ratio", "setting": "[14]", "value": 1.6}, {"measurement": "CL free", "setting": "[15]", "value": 21.3, "unit": "µL/min/mg"}, {"measurement": "CLhep predicted", "setting": "[16]", "value": 9.93, "unit": "mL/min/kg"}, {"measurement": "Ratio", "setting": "[17]", "value": 0.04}, {"measurement": "Drug metabolism", "setting": "Liver microsome [18]", "value": 1}, {"measurement": "Drug metabolism", "setting": "Liver microsome [19]", "value": 1}, {"measurement": "fraction unbound at 1 µM", "setting": "[20]", "value": 0.48}, {"measurement": "CLhep predicted", "setting": "[21]", "value": 9.93, "unit": "mL/min/kg"}, {"measurement": "CL free", "setting": "[22]", "value": 3.08, "unit": "mL/min/g"}, {"measurement": "CL free", "setting": "[23]", "value": 34.3, "unit": "µL/min/mg"}, {"measurement": "Ratio", "setting": "[24]", "value": 0.233}, {"measurement": "Fu", "setting": "Liver microsome [25]", "value": 0.07}, {"measurement": "CL free", "setting": "[26]", "value": 15.8, "unit": "mL/min/g"}, {"measurement": "CL free", "setting": "Liver microsome [27]", "value": 395, "unit": "µL/min/mg"}, {"measurement": "fraction unbound at 1 µM", "setting": "[28]", "value": 0.65}, {"measurement": "CL free", "setting": "[29]", "value": 0.439, "unit": "mL/min/g"}, {"measurement": "Ratio", "setting": "[30]", "value": 0.119}, {"measurement": "CL free", "setting": "[31]", "value": 0.438, "unit": "mL/min/g"}]}
